Reference: ChEMBL document CHEMBL1800075, “Tricyclic imidazole antagonists of the Neuropeptide S Receptor” (Bioorg Med Chem Lett, 2010)

Tests used:
[1] = biological target: T1, Neuropeptide S receptor (Homo sapiens, UniProt Q6W5P4); assay: Antagonist activity at human recombinant NPS receptor expressed in CHOK1 cells assessed as inhibition of NPS-induced calcium mobilization by FLIPR assay; assay type: functional, cell-based, CHO-K1
T1 sequence (Q6W5P4 whole entry): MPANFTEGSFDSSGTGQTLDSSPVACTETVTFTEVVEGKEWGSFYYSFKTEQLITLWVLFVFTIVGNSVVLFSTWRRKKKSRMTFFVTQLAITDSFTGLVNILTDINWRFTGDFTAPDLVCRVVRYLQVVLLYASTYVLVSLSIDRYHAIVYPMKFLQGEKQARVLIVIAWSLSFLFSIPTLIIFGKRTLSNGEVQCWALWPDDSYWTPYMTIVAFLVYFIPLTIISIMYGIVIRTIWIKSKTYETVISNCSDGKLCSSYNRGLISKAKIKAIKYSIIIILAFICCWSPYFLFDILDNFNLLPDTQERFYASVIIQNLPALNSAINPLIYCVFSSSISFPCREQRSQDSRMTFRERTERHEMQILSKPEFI
In short: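 Dual-sequence FLIPR Ca2+ mobilization on CHOK1 cells expressing recombinant NPSR, plated 24 h ahead at 15 K cells/well. Cells washed and loaded with Fluo4AM for 1 h at 37 °C, 5% CO2. Inhibition taken relative to NPS-stimulated control wells; IC50 from 4-parameter logistic fits; mean ± S.D. of multiple determinations.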

[2] = Clearance in iv dosed rat; assay type: ADME, organism-based; settings: in vivo
In short: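 IV clearance in rats measured in cassette dosing experiments.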

[3] = AUC (0 to infinity) in rat at 10 mg/kg, po; assay type: ADME, organism-based; parameters: time infinity, dose 10 mg/kg, route oral; settings: plasma
[4] = Unbound fraction in rat plasma by ultracentrifugation; assay type: ADME, cell-free
[5] = biological target: rat MDR1 (ABCB1, P-glycoprotein) (Rattus norvegicus, UniProt P43245); assay: Permeability of the compound assessed as rat MDR1-mediated directional transport ratio by cell based assay; settings: not told
rat MDR1 (ABCB1, P-glycoprotein), sequence (P43245 whole entry): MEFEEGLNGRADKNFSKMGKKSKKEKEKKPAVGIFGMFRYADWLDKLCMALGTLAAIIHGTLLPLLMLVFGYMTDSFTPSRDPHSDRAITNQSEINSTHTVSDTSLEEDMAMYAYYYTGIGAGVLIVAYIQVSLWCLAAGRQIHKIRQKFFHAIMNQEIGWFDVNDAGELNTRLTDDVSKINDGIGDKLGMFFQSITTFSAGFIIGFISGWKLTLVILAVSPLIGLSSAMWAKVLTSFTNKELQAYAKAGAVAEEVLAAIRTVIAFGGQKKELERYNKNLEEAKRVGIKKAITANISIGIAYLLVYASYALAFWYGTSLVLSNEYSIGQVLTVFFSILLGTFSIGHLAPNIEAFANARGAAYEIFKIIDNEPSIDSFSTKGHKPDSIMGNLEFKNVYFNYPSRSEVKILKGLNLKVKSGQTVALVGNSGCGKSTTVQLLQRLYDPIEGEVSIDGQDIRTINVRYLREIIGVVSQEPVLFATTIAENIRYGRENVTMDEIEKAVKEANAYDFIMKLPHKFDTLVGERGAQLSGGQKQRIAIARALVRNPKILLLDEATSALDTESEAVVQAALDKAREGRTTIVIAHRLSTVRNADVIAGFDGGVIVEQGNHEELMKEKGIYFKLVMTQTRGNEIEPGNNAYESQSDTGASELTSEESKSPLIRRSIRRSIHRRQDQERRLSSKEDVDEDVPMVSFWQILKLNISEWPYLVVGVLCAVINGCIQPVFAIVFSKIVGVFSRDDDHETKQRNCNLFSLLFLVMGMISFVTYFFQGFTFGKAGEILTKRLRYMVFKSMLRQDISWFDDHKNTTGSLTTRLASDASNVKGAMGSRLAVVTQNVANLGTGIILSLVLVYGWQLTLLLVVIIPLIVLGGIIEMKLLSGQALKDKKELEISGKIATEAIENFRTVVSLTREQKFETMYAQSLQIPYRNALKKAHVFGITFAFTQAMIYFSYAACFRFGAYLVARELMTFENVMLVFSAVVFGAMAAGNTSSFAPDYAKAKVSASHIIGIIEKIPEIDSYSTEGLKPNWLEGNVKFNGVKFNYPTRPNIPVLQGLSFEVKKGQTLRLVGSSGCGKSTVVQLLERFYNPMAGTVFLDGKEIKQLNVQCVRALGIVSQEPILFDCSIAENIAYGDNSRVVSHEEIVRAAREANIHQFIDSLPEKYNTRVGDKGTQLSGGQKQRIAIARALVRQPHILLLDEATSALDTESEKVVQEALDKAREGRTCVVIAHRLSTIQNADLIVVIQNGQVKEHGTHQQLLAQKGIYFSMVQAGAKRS
In short: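 Rat MDR1 directional transport ratio, calculated as (B–A)/(A–B). Average of three experiments; interassay variability 20%.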

[6] = Passive permeability of the compound; assay type: ADME; settings: not told
[7] = AUC (0 to infinity) in rat at 2 mg/kg, po; assay type: ADME, organism-based; parameters: time infinity, dose 2 mg/kg, route oral; settings: plasma
[8] = Lipophilicity, log P of the compound; assay type: physicochemical; settings: octanol/water
[9] = Drug level in plasma of rat at 30 mg/kg, ip measured after 30 mins; assay type: ADME, organism-based; parameters: dose 30 mg/kg, route intraperitoneal
In short: (§1)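 Compound dosed to rats at 30 mpk IP. Plasma levels measured at 30 min, 1 h and 2 h. Unbound exposures obtained by correcting for plasma free fraction.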

[10] = Drug level in plasma of rat at 30 mg/kg, ip measured after 1 hr; assay type: ADME, organism-based; parameters: dose 30 mg/kg, route intraperitoneal; in short: as §1
[11] = Drug level in plasma of rat at 30 mg/kg, ip measured after 2 hrs; assay type: ADME, organism-based; parameters: dose 30 mg/kg, route intraperitoneal; in short: as §1
[12] = test system: Plasma; assay: Unbound free concentration in rat plasma at 30 mg/kg, ip measured after 30 mins; assay type: ADME, organism-based; parameters: dose 30 mg/kg, route intraperitoneal; settings: in vivo, 0.5 h; in short: as §1
[13] = test system: Plasma; assay: Unbound free concentration in rat plasma at 30 mg/kg, ip measured after 1 hr; assay type: ADME, organism-based; parameters: dose 30 mg/kg, route intraperitoneal; settings: in vivo; in short: as §1
[14] = test system: Plasma; assay: Unbound free concentration in rat plasma at 30 mg/kg, ip measured after 2 hrs; assay type: ADME, organism-based; parameters: dose 30 mg/kg, route intraperitoneal; settings: in vivo; in short: as §1
[15] = biological target: Cannabinoid receptor 1 (Homo sapiens, UniProt P21554); assay: Inhibition of CB1 receptor
Cannabinoid receptor 1, sequence (P21554 whole entry): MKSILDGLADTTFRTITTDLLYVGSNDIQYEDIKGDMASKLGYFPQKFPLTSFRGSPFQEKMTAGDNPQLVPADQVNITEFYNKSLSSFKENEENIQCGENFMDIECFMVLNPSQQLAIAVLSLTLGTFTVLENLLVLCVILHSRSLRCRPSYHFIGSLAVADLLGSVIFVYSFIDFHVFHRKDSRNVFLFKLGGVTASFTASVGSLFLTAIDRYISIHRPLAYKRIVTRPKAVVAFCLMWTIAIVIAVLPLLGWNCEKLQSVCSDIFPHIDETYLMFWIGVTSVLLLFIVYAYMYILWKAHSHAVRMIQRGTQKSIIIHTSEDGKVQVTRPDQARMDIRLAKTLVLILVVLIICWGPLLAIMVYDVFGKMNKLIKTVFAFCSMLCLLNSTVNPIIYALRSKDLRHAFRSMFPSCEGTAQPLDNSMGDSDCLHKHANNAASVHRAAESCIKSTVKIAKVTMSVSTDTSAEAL

[16] = Drug level in rat cerebrospinal fluid at 75 mg/kg, ip after 30 mins; assay type: ADME, organism-based; parameters: dose 75 mg/kg, route intraperitoneal; settings: read-out: Drug uptake
In short: (§2)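 Compound given to rats at 75 mpk IP as a solution in 25% HPB-cyclodextrin. CSF and plasma sampled at 30 min and 2 h.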

[17] = Drug level in rat cerebrospinal fluid at 75 mg/kg, ip after 2 hrs; assay type: ADME, organism-based; parameters: dose 75 mg/kg, route intraperitoneal; settings: read-out: Drug uptake; in short: as §2
[18] = Ratio drug level in CSF to plasma in rat at 75 mg/kg, ip; assay type: ADME, organism-based; parameters: dose 75 mg/kg, route intraperitoneal; in short: as §2
[19] = Lipophilicity, log D of the compound by HPLC method; assay type: physicochemical
[20] = biological target: T2, Thromboxane A2 receptor (Homo sapiens, UniProt P21731); assay: Inhibition of thromboxane A2 receptor
T2 sequence (P21731 whole entry): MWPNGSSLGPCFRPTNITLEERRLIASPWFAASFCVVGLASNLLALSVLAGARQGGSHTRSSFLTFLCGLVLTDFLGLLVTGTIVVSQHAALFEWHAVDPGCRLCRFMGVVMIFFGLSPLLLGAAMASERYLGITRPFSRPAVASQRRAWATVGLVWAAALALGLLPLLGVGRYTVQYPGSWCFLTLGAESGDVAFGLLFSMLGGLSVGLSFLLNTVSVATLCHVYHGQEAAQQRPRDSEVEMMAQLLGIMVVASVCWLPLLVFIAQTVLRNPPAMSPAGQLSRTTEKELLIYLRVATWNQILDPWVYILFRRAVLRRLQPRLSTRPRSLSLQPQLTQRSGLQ

[21] = Inhibition of melatonin receptor
[22] = Inhibition of sodium channel site 2

Row | IC50 [1] | fraction unbound [4] | efflux ratio [5] | Compound | further results
1 | 0.635 µM |  |  | N#Cc1ccc(C2(CC3CCOCC3)c3ccccc3-c3nccn32)cc1 (configuration not stated) | 
2 | 0.145 µM | 0.011 | 0.6 | N#Cc1ccc(C2(CC3CCCC3)c3ccccc3-c3nccn32)cc1 (configuration not stated) | Papp [6]: 22 ×10⁻⁶ cm/s
3 | 0.114 µM |  | 1.6 | N#Cc1ccc(C2(CC3CCCCC3)c3ccccc3-c3nccn32)cc1 (configuration not stated) | Papp [6]: 17 ×10⁻⁶ cm/s
4 | 0.134 µM | 0.018 | 1.4 | Clc1ccc(C2(CC3CCOCC3)c3ccccc3-c3nccn32)cc1 (configuration not stated) | Papp [6]: 31 ×10⁻⁶ cm/s
5 | 0.092 µM | 0.19 | 1.2 | Brc1ccc(C2(CC3CCOCC3)c3ccccc3-c3nccn32)cc1 (racemic) | Papp [6]: 31 ×10⁻⁶ cm/s; clearance [2]: 48 mL/min/kg
6 | 0.095 µM | 0.006 | 1.7 | O=C(CCC1(c2ccc(Cl)cc2)c2ccccc2-c2nccn21)N1C2CCCC1CC2 (mixture of isomers) | clearance [2]: 34 mL/min/kg
7 | 0.092 µM | 0.006 | 1.5 | C[C@@H]1CC[C@H](C)N1C(=O)CCC1(c2ccc(Cl)cc2)c2ccccc2-c2nccn21 (mixture of isomers) | clearance [2]: 36 mL/min/kg
8 | 0.154 µM |  |  | Brc1ccc(C2(CCC3CCOCC3)c3ccccc3-c3nccn32)cc1 (racemic) | 
9 | 0.66 µM |  |  | Fc1ccc(C2(CC3CCOCC3)c3ccccc3-c3nccn32)cc1 (configuration not stated) | 
10 | 0.254 µM |  |  | Brc1ccc(C2(CC3CCCCC3)c3ccccc3-c3nccn32)cc1 (racemic) | 
11 | 0.046 µM | 0.008 |  | COc1cccc2c1C(CC1CCOCC1)(c1ccc(Cl)cc1)n1ccnc1-2 (configuration not stated) | AUC(0-inf) [3]: 0.425 µM·h
12 | 0.082 µM | 0.016 | 1.3 | COc1ccc2c(c1)C(CC1CCOCC1)(c1ccc(Cl)cc1)n1ccnc1-2 (configuration not stated) | AUC(0-inf) [7]: 0.114 µM·h; concentration at 0.5 h [16]: 594 nM; concentration at 2 h [17]: 153 nM; Ratio [18]: 1%; logD [19]: 3.2; IC50 [20]: 7 µM; IC50 [21]: 1.3 µM; IC50 [22]: 4 µM
13 | 0.321 µM |  |  | Brc1ccc(C2(CC3CCCC3)c3ccccc3-c3nccn32)cc1 (racemic) | 

The remaining lines, values behind:

Row | Compound | IC50 [1] | fraction unbound [4] | efflux ratio [5] | further results
14 | CCN(CC)C(=O)CCC1(c2ccc(Cl)cc2)c2ccccc2-c2nccn21 (racemic) |  |  |  | clearance [2]: 38 mL/min/kg; AUC(0-inf) [3]: 0.18 µM·h
15 | N#Cc1ccccc1CC1(c2ccc(Br)cc2)c2ccccc2-c2nccn21 (racemic) | 0.369 µM | < 0.01 | 1.7 | Papp [6]: 17 ×10⁻⁶ cm/s
16 | COc1ccc2c(c1)C(CCC(=O)N1[C@H](C)CC[C@@H]1C)(c1ccc(Cl)cc1)n1ccnc1-2 (some centres not stated) | 0.05 µM | 0.007 | 2.2 | AUC(0-inf) [7]: 0.115 µM·h
17 | Clc1ccc(C2(Cc3ccccc3)c3ccccc3-c3nccn32)cc1 (configuration not stated) | 0.358 µM |  |  | 
18 | Brc1ccc(C2(Cc3cccnc3)c3ccccc3-c3nccn32)cc1 (racemic) | 0.351 µM | 0.021 | 2.1 | Papp [6]: 31 ×10⁻⁶ cm/s
19 | CCN(CC)C(=O)CCC1(c2ccc(Cl)cc2)c2ccccc2-c2nccn21 (single isomer, unassigned) | 0.09 µM | 0.022 | 2.1 | 
20 | Brc1cccc(C2(Cc3ccccc3)c3ccccc3-c3nccn32)c1 (configuration not stated) | 1.73 µM |  |  | 
21 | CC(C1CCN(C(=O)CCC2(c3ccc(Cl)cc3)c3ccccc3-c3nccn32)CC1)N1CCCC1 (mixture of isomers) | 0.126 µM | 0.081 | 34.2 | clearance [2]: 38 mL/min/kg
22 | CC(C)N(C(=O)CCC1(c2ccc(Cl)cc2)c2ccccc2-c2nccn21)C(C)C (racemic) | 0.096 µM | 0.008 | 1.4 | clearance [2]: 26 mL/min/kg
23 | CCN(C(=O)CCC1(c2ccc(Cl)cc2)c2ccccc2-c2nccn21)C(C)C (racemic) | 0.138 µM | 0.007 | 2.3 | clearance [2]: 31 mL/min/kg
24 | Brc1ccc(C2(Cc3ccccc3)c3ccccc3-c3nccn32)cc1 (racemic) | 0.38 µM |  |  | 
25 | Brc1ccc(C2(Cc3ccccc3)c3cccnc3-c3nccn32)cc1 (configuration not stated) | 1.46 µM |  |  | 
26 | Cc1ccc(C2(Cc3ccccc3)c3ccccc3-c3nccn32)cc1 (configuration not stated) | 1.32 µM |  |  | 
27 | CC(C1CCN(C(=O)CCC2(c3ccc(Cl)cc3)c3ccccc3-c3nccn32)CC1)N1CCC(F)(F)C1 (mixture of isomers) | 0.239 µM | 0.029 | 2 | clearance [2]: 38 mL/min/kg
28 | N#Cc1ccc(C2(Cc3ccccc3)c3ccccc3-c3nccn32)cc1 (configuration not stated) | 0.387 µM | 0.17 | 0.9 | Papp [6]: 33 ×10⁻⁶ cm/s
29 | CCC1CCCCN1C(=O)CCC1(c2ccc(Cl)cc2)c2ccccc2-c2nccn21 (mixture of isomers) | 0.131 µM | 0.011 | 1.6 | clearance [2]: 20 mL/min/kg
30 | Fc1ccc(C2(Cc3ccccc3)c3ccccc3-c3nccn32)cc1 (configuration not stated) | 0.336 µM |  |  | 
31 | Brc1ccc(C2(Cc3ccccc3)c3ccccc3-c3nccn32)cc1 (stereo in doubt; 2) | 0.163 µM | 0.01 |  | Papp [6]: 10 ×10⁻⁶ cm/s; logP [8]: > 3.8
32 | Brc1ccc(C2(Cc3ccccc3)c3ccccc3-c3nccn32)cn1 (configuration not stated) | 1.5 µM |  |  | 
33 | CCN(CC)C(=O)CCC1(c2ccc(Cl)cc2)c2c(OC)cccc2-c2nccn21 (configuration not stated) | 0.043 µM | 0.013 | 2.9 | AUC(0-inf) [3]: 1.15 µM·h; concentration at 0.5 h [9]: 7800 nM; concentration at 1 h [10]: 5100 nM; concentration at 2 h [11]: 3000 nM; Cp(f) [12]: 101 nM; Cp(f) [13]: 66 nM; Cp(f) [14]: 39 nM; IC50 [15]: 6 µM
34 | Brc1ccc(C2(Cc3ccccc3)c3ccccc3-c3nccn32)nc1 (configuration not stated) | 2.18 µM |  |  | 
35 | N#Cc1cccc(C2(Cc3ccccc3)c3ccccc3-c3nccn32)c1 (configuration not stated) | 3.17 µM |  |  | 
36 | Brc1ccc(C2(CC3CCCC3)c3ccccc3-c3nccn32)cn1 (configuration not stated) | 0.851 µM | 0.013 | 1.3 | Papp [6]: 25 ×10⁻⁶ cm/s
